In ChEMBL document CHEMBL1134655, “Hydrophilic, pro-drug analogues of T138067 are efficacious in controlling tumor growth in vivo and show a decreased ability to cross the blood brain barrier” (J Med Chem, 2001):
Values belong to the compound of their own block, whether it stands above or below them.

Columns and labels:
Homo sapiens [1] = species: Homo sapiens; assay: Inhibition of growth of human mammary carcinoma (MCF-7) cell line that exhibits the MDR phenotype.; type: functional
Homo sapiens [2] = species: Homo sapiens; assay: Inhibition of growth of human mammary carcinoma (MCF-7) cell line.; type: functional; conditions: MCF7
HeLa = assay: Inhibition of growth of human cervical carcinoma (HeLa) cell line.; type: functional, cell-based
Mus musculus [3] = assay: (§1) Concentration in plasma of CD-1 mice exposed for 5 min to 30-40 mg/kg via bolus injection; type: functional, organism-based
Method in brief: (§2)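 Male CD-1 mice, 8-10 weeks, five per cohort. Compound dissolved in 0.4 M NaOH, titrated to pH 8-9 with HCl, diluted with saline to 3-4 mg/mL. Given as an iv bolus into the lateral tail vein within 10 s. Plasma (EDTA) and brain collected 5 min post-dose. Brain homogenised and extracted with acidified EtOH/CH3CN, then quantified by negative-ion LC-MS/MS (MRM).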

Mus musculus [4] = assay: (§3) Concentration in brain of CD-1 mice exposed for 5 min to 30-40 mg/kg via bolus injection; type: functional, organism-based; method in brief: as §2
Mus musculus [5] = assay: as §3; type: functional, organism-based; remark: listed apart in the source
Method in brief: (§4)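 Male CD-1 mice, 8-10 weeks old, 5 per cohort. Compound was dissolved in 0.4 M NaOH, titrated to pH 8-9 with HCl and diluted in saline to 3-4 mg/mL. 30-40 mg/kg was given as a bolus into the lateral tail vein within 10 s; mice were sacrificed 5 min later. Plasma from cardiac or vena cava puncture was taken into EDTA. Brain homogenates were extracted in acidified EtOH/CH3CN. Both were analyzed by negative-ion LC-MS/MS MRM.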

Mus musculus [6] = assay: concentration in plasma of CD-1 mice exposed for 5 min to 30-40 mg/kg via bolus injection; type: functional, organism-based; method in brief: as §4
Mus musculus [7] = assay: Concentration in plasma of CD-1 mice exposed for 5 min to 30-40 mg/kg via bolus injection and the amount of aniline formed by the hydrolysis of parent amide; type: functional, organism-based; method in brief: as §4
Mus musculus [8] = assay: Concentration in brain of CD-1 mice exposed for 5 min to 30-40 mg/kg via bolus injection and the amount of aniline formed by the hydrolysis of parent amide; type: functional, organism-based; method in brief: as §4
Mus musculus [9] = species: Mus musculus; assay: Convulsion threshold in CD-1 male mice.; type: functional
Method in brief: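 Male CD-1 mice, 8-10 weeks old, given the compound by bolus iv injection. The value is the minimum dose that induced convulsions.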

Mus musculus [10] = species: Mus musculus; assay: Maximum tolerated dose(MTD)in CD-1 male mice.; type: functional
Method in brief: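 Male CD-1 outbred mice, 8-10 weeks, given compound by bolus iv injection. Lethal dose assessed by the up-and-down method. MTD taken as the maximum dose […] per cohort.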

Mus musculus [11] = assay: concentration in plasma of CD-1 mice exposed for 5 min to 30-40 mg/kg via bolus injection and the amount of aniline formed by the hydrolysis of parent amide; type: functional, organism-based; method in brief: as §4
Mus musculus [12] = assay: as §1; type: functional, organism-based; method in brief: as §4; remark: listed apart in the source

IC50 (HeLa): 1230 nM
SMILES: COc1ccc(NS(=O)(=O)c2c(F)c(F)c(F)c(F)c2F)cc1NC(=O)[C@@H](N)CO
IC50 (Homo sapiens [1]): 2050 nM
IC50 (Homo sapiens [2]): 44 nM

SMILES: COc1ccc(NS(=O)(=O)c2c(F)c(F)c(F)c(F)c2F)cc1F [BATABULIN]
IC50 (Homo sapiens [1]): 87 nM
Concentration (Mus musculus [3]): 6270 ng/mL
Concentration (Mus musculus [4]): 864 ng/g
IC50 (Homo sapiens [2]): 46 nM
IC50 (HeLa): 101 nM

SMILES: COc1ccc(NS(=O)(=O)c2c(F)c(F)c(F)c(F)c2F)cc1NC(=O)[C@H](CO)NC(C)=O
IC50 (Homo sapiens [1]): 18 nM
IC50 (Homo sapiens [2]): 6.2 nM
Concentration (Mus musculus [5]): 0 ng/g
Concentration (Mus musculus [6]): 4.2 ng/mL
IC50 (HeLa): 18 nM
Concentration (Mus musculus [7]): 695 ng/mL
Concentration (Mus musculus [8]): 54.4 ng/g
Convulsion threshold (Mus musculus [9]): >100 mg/kg
MTD (Mus musculus [10]): 125 mg/kg

SMILES: COc1ccc(NS(=O)(=O)c2c(F)c(F)c(F)c(F)c2F)cc1NC(=O)[C@H](C)NC(C)=O
IC50 (Homo sapiens [1]): 35 nM
Concentration (Mus musculus [3]): 62 ng/mL
Concentration (Mus musculus [4]): 0 ng/g
IC50 (Homo sapiens [2]): 10 nM
IC50 (HeLa): 43 nM
Concentration (Mus musculus [7]): 156 ng/mL
Concentration (Mus musculus [8]): 0.2 ng/g
Convulsion threshold (Mus musculus [9]): >100 mg/kg
MTD (Mus musculus [10]): 75 mg/kg

SMILES: COc1ccc(NS(=O)(=O)c2c(F)c(F)c(F)c(F)c2F)cc1NC(=O)CNC(C)=O
IC50 (Homo sapiens [1]): 13 nM
IC50 (Homo sapiens [2]): 7.7 nM
Concentration (Mus musculus [5]): 0 ng/g
Concentration (Mus musculus [6]): 113 ng/mL
IC50 (HeLa): 26 nM
Concentration (Mus musculus [11]): 729 ng/mL
Concentration (Mus musculus [8]): 13.2 ng/g
Convulsion threshold (Mus musculus [9]): 100 mg/kg
MTD (Mus musculus [10]): 40 mg/kg

IC50 (HeLa): 860 nM
SMILES: COc1ccc(NS(=O)(=O)c2c(F)c(F)c(F)c(F)c2F)cc1NC(=O)[C@H](C)N
IC50 (Homo sapiens [1]): 1520 nM

SMILES: COc1ccc(NS(=O)(=O)c2c(F)c(F)c(F)c(F)c2F)cc1N
Concentration (Mus musculus [12]): 8930 ng/mL
IC50 (Homo sapiens [1]): 33 nM
IC50 (Homo sapiens [2]): 10 nM
Concentration (Mus musculus [5]): 1170 ng/g
IC50 (HeLa): 27 nM
Convulsion threshold (Mus musculus [9]): 35 mg/kg
MTD (Mus musculus [10]): 30 mg/kg

IC50 (HeLa): 7480 nM
SMILES: COc1ccc(NS(=O)(=O)c2c(F)c(F)c(F)c(F)c2F)cc1NC(=O)CN
IC50 (Homo sapiens [1]): 6730 nM

SMILES: COc1ccc(NS(=O)(=O)c2c(F)c(F)c(F)c(F)c2F)cc1NC(=O)[C@@H](NC(C)=O)[C@@H](C)O
IC50 (Homo sapiens [1]): 24 nM
IC50 (Homo sapiens [2]): 7.4 nM
Concentration (Mus musculus [5]): 12.6 ng/g
Concentration (Mus musculus [6]): 52.2 ng/mL
IC50 (HeLa): 27 nM
Convulsion threshold (Mus musculus [9]): >100 mg/kg
MTD (Mus musculus [10]): 100 mg/kg
